Data from ChEMBL document CHEMBL2163238, “Design, synthesis, and biological evaluation of N-alkylated deoxynojirimycin (DNJ) derivatives for the treatment of dengue virus infection” (J Med Chem, 2012).
pEC50: −log10 of the molar value. In brackets after ≈: the same amount, converted by molar mass. Activity calls are given as the source filed them. No cut-off for these calls is given here.

Columns and labels:
in vivo = conditions: Sprague-Dawley, rat, po, 25 mg/kg
Rattus norvegicus [1] = experiment: Volume of distribution in Sprague-Dawley rat at 25 mg/kg, po; format: ADME, organism-based; set-up: dose 25 mg/kg, route oral; conditions: in vivo
[2] = Metabolic stability in mouse liver microsomes at 60 mins; format: ADME, Microsome; conditions: read-out: Stability
CYP2D6 = CYP2D6 (Homo sapiens, UniProt P10635); experiment: Inhibition of human CYP2D6 at 10 uM; format: ADME
Method in brief: (§1)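 Inhibition of CYP isoforms by compounds tested at 10 μM, given as percent inhibition; contract in vitro ADME panel.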

[3] = Aqueous solubility in PBS at pH 7.4; format: physicochemical; conditions: buffer
Rattus norvegicus [4] = experiment: Acute toxicity in Sprague-Dawley rat assessed as body weight loss at 25 to 200 mg/kg, po after 7 days; format: organism-based; set-up: dose 25-200 mg/kg, route oral; conditions: in vivo, 168 h
Method in brief: (§2)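 Single oral dose (25, 50, 100 or 200 mg/kg, or vehicle) given to 10-week-old male rats, 2 per group. Compound dissolved at 20 mM in PBS with 10% Solutol HS15, shaken 6 h at 37 °C. Animals observed 7 days for clinical signs, body weight and food consumption, then sacrificed on day 8.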

CYP1A2 = target: T1, CYP1A2 (Homo sapiens, UniProt P05177); experiment: Inhibition of human CYP1A2 at 10 uM; format: ADME
T1 sequence (P05177 whole entry): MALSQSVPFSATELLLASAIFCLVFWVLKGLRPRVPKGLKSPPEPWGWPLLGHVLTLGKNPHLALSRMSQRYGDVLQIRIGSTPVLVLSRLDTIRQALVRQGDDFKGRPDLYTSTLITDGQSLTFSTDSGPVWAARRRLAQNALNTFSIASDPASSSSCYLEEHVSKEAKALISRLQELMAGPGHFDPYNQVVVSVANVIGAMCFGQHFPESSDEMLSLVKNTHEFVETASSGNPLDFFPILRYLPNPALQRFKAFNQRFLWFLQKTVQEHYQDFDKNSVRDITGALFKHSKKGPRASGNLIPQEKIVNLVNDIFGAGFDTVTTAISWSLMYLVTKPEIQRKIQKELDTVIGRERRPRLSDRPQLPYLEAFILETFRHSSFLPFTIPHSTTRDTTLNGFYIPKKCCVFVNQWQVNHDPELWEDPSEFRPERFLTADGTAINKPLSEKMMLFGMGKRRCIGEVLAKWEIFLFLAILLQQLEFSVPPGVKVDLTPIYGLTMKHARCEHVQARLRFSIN
Method in brief: (§3)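 Inhibition of CYP isoforms with compound at 10 μM, reported as % inhibition. CYP3A4 run with midazolam or testosterone as substrate.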

Rattus norvegicus [5] = experiment: Acute toxicity in Sprague-Dawley rat assessed as mortality at 25 to 200 mg/kg, po after 7 days; format: organism-based; set-up: dose 25-200 mg/kg, route oral; conditions: in vivo, 168 h
[6] = Plasma half life in Sprague-Dawley rat at 5 mg/kg, iv; format: ADME, organism-based; set-up: dose 5 mg/kg, route intravenous
[7] = Plasma protein binding in human plasma; format: ADME, cell-free; conditions: read-out: PPB (converted)
Method in brief: (§4)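 Binding of compound to human, rat or mouse plasma protein, reported as % bound.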

Dengue virus = experiment: Antiviral activity against 0.01 MOI DENV infected in human Huh7.5 cells assessed as reduction in viral […] protein level at 0.1 to 100 uM after 2 days by Western blotting; format: functional, organism-based; conditions: Huh-7
Rattus norvegicus [8] = experiment: Acute toxicity in Sprague-Dawley rat assessed as occurrence of soft feces at 50 to 100 mg/kg, po measured at 1 to 2 days; format: organism-based; set-up: route oral; conditions: in vivo
Method in brief: as §2

Rattus norvegicus [9] = experiment: Acute toxicity in Sprague-Dawley rat assessed as occurrence of diarrhea at 200 mg/kg, po measured at 1 to 2 days; format: organism-based; set-up: dose 200 mg/kg, route oral; conditions: in vivo
Method in brief: as §2

dengue virus type 2 = experiment: Antiviral activity against 0.01 MOI DENV-2 NGC infected in BHK cells assessed as reduction in viral titer after 48 hrs; format: functional, organism-based
Method in brief: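 BHK cells infected with DENV-2 New Guinea C at MOI 0.01 for 1 h. Inoculum removed, then compounds at 0.1–100 μM for 48 h at 37 °C. Supernatants titrated on Vero monolayers as 10-fold dilutions under 0.5% methylcellulose for 3–5 days. Foci detected by 4G2 immunostaining or crystal violet plaques. EC50 from dose–response curves, mean of 3 independent experiments.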

CYP3A4 [10] = target: T2, CYP3A4 (Homo sapiens, UniProt P08684); experiment: Inhibition of human CYP3A4 using midazolam as substrate at 10 uM; format: ADME; conditions: probe midazolam
Method in brief: as §3

MDBK = experiment: Competitive inhibition of endoplasmic reticulum-resident alpha-glucosidase in MDBK cells infected with 1 MOI BVDV assessed as decrease in viral E2 protein mobility at 0.8 to 100 uM after 24 hrs by Western blotting; format: cell-based; conditions: Bos taurus
Method in brief: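 MDBK cells infected with BVDV at MOI 1 for 1 h, then compounds at 0.8, 4.0, 20 and 100 μM. Cells lysed in Laemmli buffer, run on 12% polyacrylamide gel and transferred to nitrocellulose. BVDV E2 mobility probed with monoclonal WB166 and β-actin detected in parallel. IR-dye secondary antibody, Odyssey imaging.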

[11] = Antiviral activity against 1 MOI BVDV NADL infected in MDBK cells assessed as reduction in viral titer after 22 hrs; format: functional, cell-based, Bovine viral diarrhea virus 1-NADL; conditions: Bovine viral diarrhea virus isolates and strains, MDBK, 22 h
Method in brief: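 MDBK cells (2×10^5) infected 24 h after seeding with BVDV NADL at MOI 1, with 1 h adsorption at 37 °C. Washed, then compounds at 0.1–100 μM. Media harvested 22 h post-infection and plaque-titrated on MDBK under 1% methylcellulose for 3 days. Plaques counted directly or after neutral red staining. EC50 from dose–response curves, mean of 3 independent experiments.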

[12] = Cytotoxicity against human Huh7.5 cells assessed as cell viability by DRAQ5 and Sapphire 700 staining; conditions: huh-7
[13] = Volume of distribution in Sprague-Dawley rat at 5 mg/kg, iv; format: ADME, organism-based; set-up: dose 5 mg/kg, route intravenous; conditions: in vivo
[14] = Plasma protein binding in rat plasma; format: ADME, cell-free; conditions: read-out: PPB (converted)
Method in brief: as §4

[15] = Cytotoxicity against MDBK cells assessed as cell viability by MTT assay; format: cell-based, Bos taurus; conditions: cattle
CYP2C9 = CYP2C9 (Homo sapiens, UniProt P11712); experiment: Inhibition of human CYP2C9 at 10 uM; format: ADME
Method in brief: as §1

[16] = Aqueous solubility in PBS at pH 4; format: physicochemical; conditions: buffer
CYP3A4 [17] = target: T2, CYP3A4; experiment: Inhibition of human CYP3A4 using testosterone as substrate at 10 uM; format: ADME; conditions: probe testosterone
Method in brief: as §3

CYP2C19 = CYP2C19 (Homo sapiens, UniProt P33261); experiment: Inhibition of human CYP2C19 at 10 uM; format: ADME
Method in brief: as §3

[18] = Metabolic stability in rat liver microsomes at 60 mins; format: ADME, Microsome; conditions: read-out: Stability
[19] = Plasma protein binding in mouse plasma; format: ADME, cell-free; conditions: read-out: PPB (converted)
Method in brief: as §4

[20] = Cytotoxicity against BHK cells assessed as cell viability by MTT assay; format: cell-based, Mesocricetus auratus; conditions: hamster
[21] = Metabolic stability in human liver microsomes at 60 mins; format: ADME, Microsome; conditions: read-out: Stability

T2 sequence (P08684 whole entry): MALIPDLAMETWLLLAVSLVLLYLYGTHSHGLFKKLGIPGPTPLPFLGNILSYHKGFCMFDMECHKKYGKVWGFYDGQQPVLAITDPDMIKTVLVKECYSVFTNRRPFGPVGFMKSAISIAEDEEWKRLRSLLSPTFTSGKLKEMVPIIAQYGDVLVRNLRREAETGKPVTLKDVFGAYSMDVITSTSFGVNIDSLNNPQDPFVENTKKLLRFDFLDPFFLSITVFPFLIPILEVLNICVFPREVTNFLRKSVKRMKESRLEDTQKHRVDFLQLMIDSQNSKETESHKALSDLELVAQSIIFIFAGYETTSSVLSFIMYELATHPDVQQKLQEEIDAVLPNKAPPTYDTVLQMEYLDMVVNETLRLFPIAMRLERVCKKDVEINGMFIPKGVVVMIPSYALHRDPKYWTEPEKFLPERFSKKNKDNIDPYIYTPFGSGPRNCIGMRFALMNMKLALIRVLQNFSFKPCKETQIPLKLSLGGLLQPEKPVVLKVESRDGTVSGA
Sequence of CYP2D6 (P10635 whole entry, canonical isoform): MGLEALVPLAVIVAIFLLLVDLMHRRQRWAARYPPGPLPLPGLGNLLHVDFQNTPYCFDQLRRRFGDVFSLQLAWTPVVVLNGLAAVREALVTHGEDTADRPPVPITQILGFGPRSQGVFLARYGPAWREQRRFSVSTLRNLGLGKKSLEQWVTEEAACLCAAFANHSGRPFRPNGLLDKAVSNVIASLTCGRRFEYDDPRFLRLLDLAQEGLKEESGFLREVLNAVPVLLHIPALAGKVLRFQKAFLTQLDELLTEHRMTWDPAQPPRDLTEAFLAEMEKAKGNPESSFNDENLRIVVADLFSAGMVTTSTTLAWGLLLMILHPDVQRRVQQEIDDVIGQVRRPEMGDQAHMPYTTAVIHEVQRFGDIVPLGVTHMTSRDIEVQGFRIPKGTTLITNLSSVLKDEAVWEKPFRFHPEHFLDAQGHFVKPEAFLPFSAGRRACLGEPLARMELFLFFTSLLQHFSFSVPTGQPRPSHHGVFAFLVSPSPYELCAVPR
Sequence of CYP2C19 (P33261 whole entry): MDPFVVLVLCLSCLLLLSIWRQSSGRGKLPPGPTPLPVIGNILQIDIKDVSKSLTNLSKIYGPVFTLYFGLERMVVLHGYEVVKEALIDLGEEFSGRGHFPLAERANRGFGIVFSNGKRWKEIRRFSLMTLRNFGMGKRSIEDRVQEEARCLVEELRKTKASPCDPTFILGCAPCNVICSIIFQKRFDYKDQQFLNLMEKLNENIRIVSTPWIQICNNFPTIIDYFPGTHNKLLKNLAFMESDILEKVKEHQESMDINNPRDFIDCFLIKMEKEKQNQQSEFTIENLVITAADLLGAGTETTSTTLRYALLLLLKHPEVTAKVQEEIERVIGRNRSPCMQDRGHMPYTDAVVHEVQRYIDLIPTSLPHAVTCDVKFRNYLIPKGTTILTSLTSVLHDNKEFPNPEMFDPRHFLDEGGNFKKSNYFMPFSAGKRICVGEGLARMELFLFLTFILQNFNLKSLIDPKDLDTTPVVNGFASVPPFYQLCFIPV
Sequence of CYP2C9 (P11712 whole entry): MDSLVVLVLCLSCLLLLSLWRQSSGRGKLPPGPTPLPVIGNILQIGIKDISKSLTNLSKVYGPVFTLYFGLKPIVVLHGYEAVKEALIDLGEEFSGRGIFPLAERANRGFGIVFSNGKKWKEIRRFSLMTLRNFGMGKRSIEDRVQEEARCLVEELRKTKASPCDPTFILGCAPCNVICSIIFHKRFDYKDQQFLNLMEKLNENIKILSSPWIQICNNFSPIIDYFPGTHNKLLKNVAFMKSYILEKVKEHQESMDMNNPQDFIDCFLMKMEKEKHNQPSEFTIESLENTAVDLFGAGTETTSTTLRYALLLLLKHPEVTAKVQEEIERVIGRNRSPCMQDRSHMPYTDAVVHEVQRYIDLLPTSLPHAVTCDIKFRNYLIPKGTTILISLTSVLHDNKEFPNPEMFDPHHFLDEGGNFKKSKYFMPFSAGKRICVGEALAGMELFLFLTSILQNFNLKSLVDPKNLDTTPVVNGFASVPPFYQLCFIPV

SMILES: OC[C@@H]1[C@@H](O)[C@H](O)[C@@H](O)CN1CCCCCCOc1cc(F)ccc1F
- Tmax (in vivo): 4.2 h
- Vd (Rattus norvegicus [1]): 17.2 L/kg
- remaining at 1 h [2]: 91%
- inhibition at 10 µM (CYP2D6): 11.4%
- solubility [3]: 292 µM (≈ 110 µg/mL)
- Activity (Rattus norvegicus [4]): Non-toxic
- inhibition at 10 µM (CYP1A2): 24.4%
- Activity (Rattus norvegicus [5]): Non-toxic
- half-life [6]: 1.44 h
- fraction unbound [7]: 0.26
- Activity (Dengue virus): Active
- Activity (Rattus norvegicus [8]): Toxic
- Activity (Rattus norvegicus [9]): Toxic
- Activity (dengue virus type 2): Dose-dependent effect
- pEC50 (dengue virus type 2): 6.40
- inhibition at 10 µM (CYP3A4 [10]): 10.9%
- inhibition (MDBK): Active
- pEC50 [11]: 6.30
- Activity [12]: Non-toxic
- Vd [13]: 3.1 L/kg
- fraction unbound [14]: 0.32
- CC50 [15]: > 500000 nM
- inhibition at 10 µM (CYP2C9): 7.1%
- solubility [16]: 296 µM (≈ 111 µg/mL)
- inhibition at 10 µM (CYP3A4 [17]): -1.9%
- inhibition at 10 µM (CYP2C19): 1.6%
- remaining at 1 h [18]: 79%
- fraction unbound [19]: 0.23
- CC50 [20]: > 500000 nM
- remaining at 1 h [21]: 91%
